Rows were chosen to be rich in hits. Some 3.7% of all compounds tested hit in one or more screens of this group.
KCNQ1 inh: inhibitors of human KCNQ1 channel, primary screen, cell-based, thallium flux, high-throughput | Potassium voltage-gated channel subfamily KQT member 1 (Homo sapiens), P51787 | CHO-K1 KCNQ1, FluxOR thallium flux fluorescence; stronger effect = higher value | 310,000 compounds, 1.3% hits | B-score at 10 µM;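 active = compounds whose thallium flux B-score, printed positive for inhibition, exceeds three library SD while starting fluorescence stays within three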;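 note: channel opened by potassium depolarization with thallium stimulus after 20 min compound exposure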
KCNK3 inh: human KCNK3 channel inhibitors, primary screen, CHO cells, FluxOR thallium flux, B-score; Potassium channel subfamily K member 3 (Homo sapiens), O14649; FluxOR fluorescence; stronger effect = lower value; 340,000 compounds, 0.84% hits; B-score at 10 µM; AID 602410, 2012;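 active = B-score under library mean minus 4 SD, starting fluorescence ratio at most library mean plus 5 SD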;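 note: more negative B-score means stronger inhibition of thallium flux through KCNK3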
KCNK9 inh: KCNK9 potassium channel inhibitors, primary screen, HEK293 cells, thallium flux; Potassium channel subfamily K member 9 (Homo sapiens), Q9NPC2; FluxOR thallium flux fluorescence; stronger effect = lower value; B-score at 10 µM; 310,000 compounds, 1.2% hits; AID 488922, 2010;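 active = ratio B-score over 3 SD below the library mean, with starting fluorescence within 5 SD of its mean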;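 note: negative B-score means less thallium flux so channel inhibition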
Kir21 inh: inhibitors of mouse Kir2.1 inward-rectifier potassium channel; Inward rectifier potassium channel 2 (Mus musculus), P35561; HEK293-Kir2.1, FluxOR thallium flux fluorescence; stronger effect = lower value; B-score at 10 µM; 310,000 compounds, 0.85% hits;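 active = fluorescence ratio B-score at or below minus 3 SD of library scores, with starting-brightness B-score within 2 SD, cut at about -4.2 in these data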;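 note: channel flux triggered by added potassium and thallium sulfate stimulus; B-score of peak minus minimum fluorescence over baseline after thallium stimulus; more negative B-score means stronger Kir2.1 block with less thallium influx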
Target sequence (P35561 whole entry, looked up): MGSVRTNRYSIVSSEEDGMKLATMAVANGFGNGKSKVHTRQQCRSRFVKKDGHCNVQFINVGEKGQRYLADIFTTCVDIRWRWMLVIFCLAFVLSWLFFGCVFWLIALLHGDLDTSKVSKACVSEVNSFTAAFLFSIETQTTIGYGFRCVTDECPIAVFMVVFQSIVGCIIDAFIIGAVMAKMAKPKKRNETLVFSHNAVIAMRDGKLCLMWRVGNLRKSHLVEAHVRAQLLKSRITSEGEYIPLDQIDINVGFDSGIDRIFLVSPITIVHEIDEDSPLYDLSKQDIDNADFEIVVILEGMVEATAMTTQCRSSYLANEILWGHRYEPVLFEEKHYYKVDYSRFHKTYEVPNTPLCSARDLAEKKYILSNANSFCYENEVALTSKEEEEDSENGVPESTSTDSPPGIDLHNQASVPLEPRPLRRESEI
KCNQ1 pot: potentiators or activators of KCNQ1 channel, primary screen, cell-based, thallium flux, high-throughput; Potassium voltage-gated channel subfamily KQT member 1 (Homo sapiens), P51787; CHO-K1 KCNQ1, thallium flux FluxOR fluorescence; stronger effect = higher value; B-score at 10 µM; 310,000 compounds, 0.35% hits; AID 2648, 2010;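 active = fluorescence ratio B-score, a plate-corrected score, at least three library SD, with initial intensity B-score within 5 SD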
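assay system = KCNQ1-transfected CHO-K1 cells | medium = assay buffer with matched DMSO | probe or stimulus = depolarizing K+/Tl+ stimulus, K2SO4 and Tl2SO4 each 12.5 mM in 5x stock | dosing = single dose | incubation = dye 90 min, compound 20 min, room temperature | detection = kinetic FluxOR fluorescence, 10 s baseline plus 110 s post-stimulus | evaluation = ratio B score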
hERG protect: hERG rescue from dofetilide block, primary screen, cell-based, CHO-hERG, FluxOR thallium flux, dofetilide IC70; Voltage-gated inwardly rectifying potassium channel KCNH2 (Homo sapiens), Q12809; dofetilide IC70 present; activation (rescue from dofetilide block), less the hit threshold, % at 10 µM; 310,000 compounds, 0.51% hits;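 active = activation above the mean of controls blocked by dofetilide plus 5 SD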;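 note: thallium influx through hERG after potassium depolarization seen as dye fluorescence rise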
KCNK3 inh conf: retest of human KCNK3 channel inhibitors, confirmation, CHO cells, FluxOR thallium flux, triplicate. shares compounds with KCNK3 inh. FluxOR fluorescence; 0% buffer, 100% carvedilol maximal block. ratio percent of control, % at 10 µM. 2,400 compounds, 99% hits;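 active = ratio percent of control, averaged over triplicates, above buffer control mean plus 5 SD, cut at about 64% in these data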;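 note: ratio is the fluorescence rise from min to max over baseline after thallium stimulus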
KCNK3 noninduced: thallium flux inhibition in non-induced cells, primary screen, counter-screen for KCNK3 inhibitor project, cell-based, non-induced KCNK3 line, FluxOR thallium, triplicate; shares compounds with KCNK3 inh; non-induced KCNK3 parental cells; stronger effect = lower value; thallium flux ratio (lower = more inhibition) at 10 µM; 2,400 compounds, 40% hits; AID 651747, 2012;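 active = thallium flux ratio, averaged over three wells, more than 5 SD below the buffer control mean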;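 note: host cells are CHO cells without KCNK3 induction; ratio is peak minus trough fluorescence over baseline then normalized to buffer controls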
An asterisk follows results filed as active; i = inactive; . = no result shown.

SMILES | KCNQ1 inh | KCNK3 inh | KCNK9 inh | Kir21 inh | KCNQ1 pot | hERG protect | KCNK3 inh conf | KCNK3 noninduced
Cc1ccccc1OCCC(=O)OCC(=O)N1c2ccccc2NC(=O)C1(C)C | i | i | i | -0.23 | i | -6 | . | .
Cc1sc2ncnc(N3CCC(C(=O)Oc4cccc(Cl)c4Cl)CC3)c2c1C | i | -9.1* | -8.1* | 0.67 | i | -1 | 96* | i
Cc1ccc([N+](=O)[O-])c(OCCCN2CCC(Cc3ccccc3)CC2)c1 | 7* | -8.8* | i | -9.9* | i | -19 | 119* | 0.13*
O=C(COC(=O)c1ccccc1-c1ccccc1[N+](=O)[O-])c1ccccc1 | i | -11* | i | 2.9 | i | -4 | 92* | i
CC(=O)c1ccc2c3c(cc(C)c2c1)CCCC3 | . | i | . | . | . | . | . | .
O=C(c1ccccc1)c1ccc(Sc2ccc([N+](=O)[O-])cc2)cc1 | i | -8.8* | i | -0.84 | i | -20 | 115* | 0.15*
O=C(COC(=O)c1ccc2c(c1)C(=O)N(Cc1ccncc1)C2=O)Nc1cccc2ccccc12 | i | i | i | 1.8 | i | -7 | . | .
CCOc1ccc(C(=O)C(C)OC(=O)C2CCN(c3ccc(C(F)(F)F)cn3)CC2)cc1 (stereo unspecified) | 8* | -9.4* | i | -0.12 | i | -11 | 83* | 0.16*
Cc1cc2c(=O)n(C)c(SCC(=O)Nc3cccc(F)c3)nc2s1 | i | i | i | 0.45 | i | -4 | . | .
CCn1c(=O)c(CCC(=O)NCCN2CCOCC2)c(C)c2c(C)nn(-c3ccccc3)c21 | i | i | i | -1.6 | i | -10 | . | .
O=C1COc2ccc(C(=O)COc3ccc(Cl)cc3Br)cc2N1 | i | i | i | 0.97 | i | -11 | . | .
Cc1cc2c(=O)n(Cc3ccco3)c(SCC(=O)c3ccc(Cl)s3)nc2s1 | i | -9.7* | -6.7* | 1.7 | i | -21 | 108* | i
Cc1cccc(Cn2c(-c3ccc[nH]c3=O)nc3ccccc32)c1 | i | i | i | 2.7 | i | -10 | . | .
Cc1cc(C(=O)N2CCN(C(c3ccccc3)c3ccccc3)CC2)no1 | i | i | i | -1.5 | i | -8 | . | .
O=C(NC(=S)N1CCN(C/C=C/c2ccccc2)CC1)c1ccco1 | i | i | i | 1.1 | i | -10 | . | .
CCCS(=O)(=O)c1c(S(=O)(=O)CCC)c2ccc(C(N)=O)cn2c1C(=O)c1ccc(F)cc1 | i | -12* | -7.4* | 0.5 | i | -9 | 91* | i
CCOC(=O)c1ccc(NC(=O)CSc2nnc(CCc3ccc(C)o3)n2-c2ccccc2)cc1 | i | -17* | i | -1.6 | i | -10 | 90* | i
COc1cc(NC(=O)CN2C(=O)COc3ccc(S(=O)(=O)N4CCCCC4)cc32)cc(OC)c1 | i | -8.8* | i | -0.97 | i | -10 | 113* | i
Cc1cccc(NC(=S)N(CCN2CCOCC2)Cc2cc3cc4c(cc3[nH]c2=O)OCCO4)c1 | i | -12* | i | -1.5 | i | -15 | 91* | i
CC1C(=NO)C(C)C(c2ccccc2)NC1c1ccccc1 (stereo unspecified) | i | i | i | -2.5 | i | -14 | . | .
CCOC(=O)c1[nH]c2ccc(Cl)cc2c1-c1ccccc1 | i | i | i | 0.36 | i | -13 | . | .
O=C(NCCC1CCCCN1S(=O)(=O)c1ccc(Cl)cc1)C(=O)NCc1cccnc1 (stereo unspecified) | i | i | i | 0.62 | i | -9 | . | .
Nc1c(S(=O)(=O)c2cccs2)c2nc3ccccc3nc2n1Cc1cccs1 | i | i | i | -0.72 | i | -6 | . | .
CN1CCC(OC(=O)COc2ccccc2)CC1 | i | i | i | -0.4 | i | -4 | . | .
CC(Sc1ccccc1)C(=O)N1CCN(S(=O)(=O)c2ccc(Cl)cc2)CC1 (stereo unspecified) | i | i | i | -2.3 | i | -4 | . | .
SMILES | KCNQ1 inh | KCNK3 inh | KCNK9 inh | Kir21 inh | KCNQ1 pot | hERG protect | KCNK3 inh conf | KCNK3 noninduced
CC1CCCCC1NC(=O)c1ccc2c(c1)[nH]c(=O)n2C1CCCC1 (stereo unspecified) | i | -9.5* | i | -1.3 | i | -8 | 105* | i
CCOC(=O)c1cc(C#N)c(SCC(=O)c2cc(C#N)c(SC)nc2C)nc1C | i | -11* | i | 1.1 | i | -1 | 107* | 0.14*
O=S(=O)(NCC(c1ccco1)N1CCc2ccccc2C1)c1ccc(Br)cc1 (stereo unspecified) | i | -8.7* | i | 0.02 | i | -8 | 114* | i
Cc1cccc(N2CCN(C(=O)c3c(Cl)cnn3C)CC2)c1C | i | i | i | -1.1 | i | -12 | . | .
CCC(=O)c1ccc(OCC(=O)Nc2nn3cnnc3s2)cc1 | i | i | i | -0.95 | i | -2 | . | .
Cc1ccc(N=c2ssnc2Cl)cc1 | i | i | i | 0.09 | i | -14 | . | .
COc1ccccc1CC(=O)N(Cc1ccccc1)c1cccc(C)c1 | i | -12* | i | -2 | i | -11 | 103* | 0.15*
O=C(c1cc(-c2cccc(Cl)c2)on1)N1CCCCCC1 | i | -10* | i | -1.1 | i | -3 | 114* | i
N#Cc1cccc(C(c2nnnn2C2CCCC2)N2CCCCCC2)c1 (stereo unspecified) | i | -15* | -7.2* | 0.71 | i | -6 | 93* | i
Clc1nc(-c2cccnc2)nc2scc(-c3ccccc3)c12 | i | i | i | -0.08 | i | -9 | . | .
S=C(NCCc1ccccc1)Nc1ccc(Nc2ccccc2)cc1 | i | -9.3* | i | -0.03 | i | -7 | 126* | 0.13*
O=C(Nc1ccc(C(F)(F)F)cc1)C1(c2ccccc2)CC1 | i | i | i | 0.18 | i | -10 | . | .
S=C(NCCCc1ccccc1)Nc1ccccc1 | i | i | i | -1.6 | i | -5 | . | .
